Data set [1] has as its system West Nile virus. In words: Inhibition of West Nile viral Rluc-Neo-Rep in BHK21 cell line. The format is functional, organism-based. The following applies: BHK-21. The method, boiled down:
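BHK-21 cell line stably carrying Rluc-Neo-Rep replicon; inhibition read as suppression of Renilla luciferase signal. Initial screen at 30 µM, 1% DMSO final; EC50 (µM) then determined.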

Data set [2] has as its system BHK-21. In words: Cytotoxicity against BHK21 cell line by MTT assay. The format is functional. The following applies: Mesocricetus auratus. The method, boiled down:
(§1)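 MTT cytotoxicity assay run in BHK-21 and Vero cells on compounds giving >50% Rluc inhibition in the primary screens; CC50 reported in µM.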
A general note: Tetrazolium dyes change colour on reduction, which living cells bring about.

A short description of data set [3]: Therapeutic index (CC50/EC50) in BHK21 cells. The class given is cell-based, BHK-21. The following applies: hamster, read-out: Ratio CC50/EC50. The method, boiled down:
(§2)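 TI computed as CC50/EC50, using MTT CC50 and replicon EC50 in BHK-21 cells, or MTT CC50 and Rluc-FL-WNV EC50 in Vero cells.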

In data set [4] the test system is West Nile virus. In words: Inhibition of Rluc-FL-WNV replicon in Vero cells. The format is functional, organism-based. The method, boiled down: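 Vero cells infected with full-length WNV carrying Renilla luciferase reporter (Rluc-FL-WNV), covering entry, replication and assembly; inhibition read as suppression of luciferase signal. Compounds first screened at 30 µM in 1% DMSO final, then EC50 (µM) determined.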
In general terms: Replicon systems follow genome replication, usually without infectious particles.

Data set [5] has as its system Vero. In words: Cytotoxicity against Vero cells by MTT assay. The following applies: Chlorocebus sabaeus. The format is functional. The method, boiled down:
as §1

A short description of data set [6]: Therapeutic index (CC50/EC50) in Vero cells. The following applies: monkey, read-out: Ratio CC50/EC50. The class given is cell-based. The method, boiled down: as §2
Data set [7] deals with BHK-21. In words: Inhibition of West Nile virus VLP replicon in BHK21 cell line. The class given is functional, cell-based. The following applies: Mesocricetus auratus. The method, boiled down:
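Naive BHK-21 cells infected with virus-like particles, made by expressing WNV structural proteins in cells carrying the Rluc-Neo-Rep replicon, which package replicon RNA. This captures entry and replication but not assembly. Inhibition is read as suppression of Renilla luciferase signal. Compounds were given in 1% DMSO final, and EC50 is in µM.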

Data set [8] deals with Vero. Description: Inhibition of West Nile viral Rluc-Neo-Rep in Vero cells. The class given is functional, cell-based. The following applies: Chlorocebus sabaeus. The method, boiled down: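 Vero cells containing the Rluc-Neo-Rep replicon, used to check cell-line dependence; inhibition measured as suppression of Renilla luciferase signal, EC50 in µM.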
Data set [9] concerns West Nile virus. Description: Activity against West Nile virus RlucRep RNA translation in BHK21 cells at 100 uM, 2 hr post transfection. The format is functional, BHK-21. The method, boiled down:
(§3)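 BHK cells transfected with WN RlucRep RNA (transient replicon), incubated with compound at 33 or 100 µM; luciferase read at 2, 4 and 72 h post-transfection. 2 and 4 h signals report viral translation, 72 h reports RNA synthesis. Activity given as percent of luciferase signal versus mock-treated transfection; average of two to three experiments.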

Data set [10] concerns West Nile virus. In words: Activity against West Nile virus RlucRep RNA translation in BHK21 cells at 33 uM, 4 h post transfection. The class given is functional, BHK-21. The method, boiled down:
as §3

Data set [11] concerns West Nile virus. Description: Activity against West Nile virus RlucRep RNA translation in BHK21 cells at 100 uM, 4 hr post transfection. The class given is functional, BHK-21. The method, boiled down: as §3
Data set [12] has as its system West Nile virus. In words: Activity against West Nile virus RlucRep RNA synthesis in BHK21 cells at 33 uM, 72 hr post transfection. The format is functional, BHK-21. The method, boiled down:
as §3

The test system of data set [13] is West Nile virus. In words: Activity against West Nile virus RlucRep RNA synthesis in BHK21 cells at 100 uM, 72 h post transfection. The format is functional, BHK-21. The method, boiled down:
as §3

Data set [14] concerns West Nile virus. In words: Activity against West Nile virus RlucRep RNA translation in BHK21 cells at 33 uM, 2 hr post transfection. The class given is functional, BHK-21. The method, boiled down: as §3
Data set [15] concerns West Nile virus. In words: Inhibition of West Nile virus in vero cells at 11 uM; values are per cent of control.
In data set [16] the test system is West Nile virus. Description: Inhibition of West Nile virus in Vero cells at 33 uM; values are per cent of control.
Data set [17] concerns West Nile virus. Description: Inhibition of West Nile virus in Vero cells at 0.4 uM; values are per cent of control.
The test system of data set [18] is West Nile virus. Description: Inhibition of West Nile virus in Vero cells at 1.2 uM; values are per cent of control.
In data set [19] the test system is West Nile virus. Description: Inhibition of West Nile virus in Vero cells at 3.7 uM; values are per cent of control.
Data set [20] relates to West Nile virus. Description: Inhibition of West Nile virus in Vero cells at 100 uM; values are per cent of control.

pEC50: −log10 of the molar value. Where only a bound is given, the exact number is not on record here.

A word on the pEC50: it is the negative decadic logarithm of the EC50, by convention in mol/L. The CC50 is the concentration that lowers cell viability or growth by half. Low values mean greater toxicity to the cells, high ones lower toxicity to the cells. For `O=C(c1ccccc1)N1N=C(c2cccs2)CC1c1ccc(Cl)cc1` (stereo unspecified), the negative logarithm of the EC50 (pEC50) in [1] is 4.77; in [4], 4.64; in data set [7], 4.82; in [8] it was 4.82. Further, the cytotoxic concentration (CC50) in data set [2] and in [5] was above 300 µM throughout. Moreover, the selectivity ratio in [3] was above 18; in [6], above 13.

For the compound `CN1CCN(c2cc(-c3ccc(C(C)(C)C)cc3)nc3ccccc23)CC1`, the figures for the negative logarithm of the EC50 (pEC50) in data set [1], in data set [4] and in data set [7] were 4.84, 4.82 and 5.10, respectively. For the same compound, the CC50 in data set [2] was 50 µM; in data set [5], 20 µM. Further, the selectivity ratio in data set [3] worked out at 3.4; in data set [6], 1.3.

As usually defined, the remaining activity is the signal under treatment as a percentage of the control signal. A low value points to little activity left. On to `O=C(Cc1ccc(Cl)cc1)N1N=C(c2cccs2)CC1c1ccc([N+](=O)[O-])cc1` (stereo unspecified), for which the pEC50 in data set [1] is 4.96; in [4] it was 4.60; in data set [7], 5.10; in [8], 5.15. Besides, the Activity in data set [9] was 81%; in data set [10], 92%; in [11], 93%; in [12], 12%; in data set [13], 16%; in data set [14], 80%. Besides, the 50% cytotoxic concentration (CC50) in data set [2] and in data set [5] was above 300 µM in each case. Moreover, the selectivity ratio was above 27 in data set [3] and above 12 in [6]. The compound further displayed a remaining activity at 11 µM in data set [15] of 55%. The remaining activity at 33 µM in data set [16] was determined as 23%. In data set [17], this compound registered a remaining activity at 0.4 µM of 100%. The compound further displayed a remaining activity at 1.2 µM in [18] of 92%. In addition, in data set [19], the remaining activity at 3.7 µM amounted to 90%. This compound came in with a remaining activity at 100 µM in [20] of 23%.

`CN1CCN(c2cc(-c3ccc(C(C)(C)C)cc3)c3ccccc3n2)CC1`: the results for the pEC50 in data set [1], in [4] and in [7] were 4.77, 4.52 and 4.70, respectively. The CC50 in data set [2] is 110 µM; in data set [5], 25 µM. Further, the selectivity ratio in data set [3] came to 6.5; in [6] it was 0.8.

With `CN1CCN(Cc2ccc3c(c2)Oc2ccccc2C3)CC1`, the negative-log EC50 (pEC50) in [1] was below 4.52; in [4] it was below 4.52; in [7], 4.55. The CC50 in data set [2] amounted to 200 µM; in data set [5], 90 µM. Further, the selectivity ratio in data set [3] is below 6.7; in [6] it was below 3.

As for `CN1CCN(Cc2ccc3c(c2)Oc2ccccc2C3O)CC1` (stereo unspecified), the pEC50 in data set [1] was 4.87; in data set [4], 5.00; in [7], 5.40. Also, the values for the CC50 in [2] and in [5] were 325 µM and 50 µM, respectively. For the same compound, the selectivity ratio in [3] was 24; in [6] it was 5.

Take `CN1CCN(C(=O)c2cccc3c(Oc4ccccc4)c4ccccc4nc23)CC1`: the pEC50 in [1], in [4] and in data set [7] was 4.70 in each case. For the same compound, the CC50 in data set [2] worked out at 150 µM; in data set [5], 50 µM. For the same compound, the selectivity ratio in data set [3] was 7.5; in data set [6], 2.5.

In the case of `COc1c(C)c2c(c(O)c1C/C=C(\C)CCC(=O)O)C(=O)OC2` [MYCOPHENOLIC ACID], the negative-log EC50 (pEC50) in data set [1] is 5.85; in data set [4], 7.40; in data set [7], 7.40; in [8], 7.10.

Turning to `NC(=O)c1ncn([C@@H]2O[C@H](CO)[C@@H](O)[C@H]2O)n1` [RIBAVIRIN], the pEC50 is 4.74 in data set [1], 4.52 in [4], 5.96 in data set [7] and 3.92 in data set [8].

The record behind these values is ChEMBL document CHEMBL1138199, “Identification of compounds with anti-West Nile Virus activity” (J Med Chem, 2006).
